Assay results of several laboratories.
Each line is one published result; the experiments were not run side by side.
PIK3CA M1043I: Phosphatidylinositol 4,5-bisphosphate 3-kinase catalytic subunit alpha isoform (PIK3CA, Homo sapiens, UniProt P42336, M1043I)
PIK3CA E542K: Phosphatidylinositol 4,5-bisphosphate 3-kinase catalytic subunit alpha isoform (PIK3CA, Homo sapiens, UniProt P42336, E542K)
PIK3CA I800L: Phosphatidylinositol 4,5-bisphosphate 3-kinase catalytic subunit alpha isoform (PIK3CA, Homo sapiens, UniProt P42336, I800L)
PIK3CA E545A: Phosphatidylinositol 4,5-bisphosphate 3-kinase catalytic subunit alpha isoform (PIK3CA, Homo sapiens, UniProt P42336, E545A)
PIK3CA H1047Y: Phosphatidylinositol 4,5-bisphosphate 3-kinase catalytic subunit alpha isoform (PIK3CA, Homo sapiens, UniProt P42336, H1047Y)
PIK3CA Q546K: Phosphatidylinositol 4,5-bisphosphate 3-kinase catalytic subunit alpha isoform (PIK3CA, Homo sapiens, UniProt P42336, Q546K)
PIK3CA C420R: Phosphatidylinositol 4,5-bisphosphate 3-kinase catalytic subunit alpha isoform (PIK3CA, Homo sapiens, UniProt P42336, C420R)
PIK3CA H1047L: Phosphatidylinositol 4,5-bisphosphate 3-kinase catalytic subunit alpha isoform (PIK3CA, Homo sapiens, UniProt P42336, H1047L)

O=C(c1ccc(Nc2nccc(-c3cc4ccccc4s3)n2)cc1)N1CCC(N2CCCC2)CC1
remaining binding (PIK3CA M1043I; binding; competition with immobilised ligand; 1 µM): 81%

COc1cnc(Nc2cccc(S(N)(=O)=O)c2)nc1N1CCN(c2ccccc2)C(=O)C1
remaining binding (PIK3CA E542K; binding; competition with immobilised ligand; 1 µM): 91%

CCN1CCN(Cc2ccc(C(=O)Nc3ccc(C)c(Oc4ccc5c(c4)CC(=O)N5)c3)cc2C(F)(F)F)CC1
remaining binding (PIK3CA I800L; binding; competition with immobilised ligand; 1 µM): 95%

Nc1ncc2c(n1)-c1c([nH]c3ccc(C#CC4CC4)cc13)CCCC2
remaining binding (PIK3CA I800L; binding; competition with immobilised ligand; 1 µM): 81%

C=CC(=O)N1CCC(C(=O)NCC(=O)N2CCN(c3nc(-c4cnc(N)nc4C(F)F)nc(N4CCOCC4)n3)CC2)CC1
remaining binding (PIK3CA M1043I; binding; competition with immobilised ligand; 1 µM): 0%

Cc1c[nH]c2nccc(Oc3c(F)cc(Nc4cc(Cl)nc(N)n4)cc3F)c12
remaining binding (PIK3CA E545A; cell-free assay; competition with immobilised ligand; 0.1 µM): 88%

O=C(NCCCN1CCOCC1)c1ccc(Nc2nccc(-c3cc4ccccc4s3)n2)cc1
remaining binding (PIK3CA H1047Y; binding; competition with immobilised ligand; 1 µM): 73%

FC(F)(F)c1ccc2c(c1)nc(-c1cccnc1)n2C1CC1
remaining binding (PIK3CA M1043I; cell-free assay; competition with immobilised ligand; 1 µM): 100%

C[C@H]1CCN(c2nccc(-c3cnn4ncccc34)n2)C1
remaining binding (PIK3CA M1043I; binding; 1 µM): 100%

NS(=O)(=O)c1cc(NC(=O)C2(c3ccccc3Cl)CC2)ccc1Oc1cccc(Cl)c1
remaining binding (Phosphatidylinositol 4,5-bisphosphate 3-kinase catalytic subunit alpha isoform (PIK3CA, Homo sapiens, UniProt P42336); cell-free assay; competition with immobilised ligand; 1 µM): 100%

CNC(=O)[C@@H]1CC[C@@H](n2c(-c3ccc4cnccc4c3)nc3ccc(C(=O)NCc4cccc(C(N)=O)c4)cc32)C1
remaining binding (PIK3CA M1043I; binding; competition with immobilised ligand; 1 µM): 79%

C[C@@H](c1ccc(-n2cnc3c(N)ncnc32)cc1)N1CCc2nn(C)c(Cc3ccccc3)c2C1=O
remaining binding (PIK3CA M1043I; binding; competition with immobilised ligand; 0.1 µM): 89%

O=C(c1ccc(Nc2ncc(Cl)c(-c3ccc(Cl)s3)n2)cc1)N1CCC(N2CCCC2)CC1
remaining binding (PIK3CA H1047Y; binding; competition with immobilised ligand; 1 µM): 100%

COc1ncc2cc3ccccc3nc2c1C#N
remaining binding (PIK3CA Q546K; cell-free assay; competition with immobilised ligand; 5 µM): 99%

CC1CCCN1c1nccc(-c2cnn3ncccc23)n1 (centres unmarked)
remaining binding (PIK3CA C420R; binding; 1 µM): 72%

COc1cnc(Nc2cccc(S(N)(=O)=O)c2)nc1N1CCN(c2ccccc2)CC1
remaining binding (PIK3CA E542K; binding; competition with immobilised ligand; 1 µM): 93%

Cc1cnc(Nc2ccc(C(=O)N3CCC(N4CCCC4)CC3)cc2)nc1-c1cc2ccccc2s1
remaining binding (PIK3CA M1043I; binding; competition with immobilised ligand; 1 µM): 74%

CN(CCCC(F)(F)F)c1nccc(-c2cnn3ncccc23)n1
remaining binding (PIK3CA Q546K; binding; 1 µM): 69%

c1cncc(-c2cccc(Nc3nccc(NC4CCCCC4)n3)c2)c1
remaining binding (PIK3CA I800L; binding; competition with immobilised ligand; 10 µM): 77%

CN1CCN(c2ccc(Nc3nccc(-c4cccc([N+](=O)[O-])c4)n3)cc2C(F)(F)F)CC1
remaining binding (PIK3CA H1047Y; binding; 10 µM): 27%

CS(=O)(=O)N1CCCC(NC(=O)[C@H](CCC2CCCCC2)NC(=O)c2ccc(CNc3ncnc4c3nnn4-c3ccccc3)cc2)C1 (some centres unmarked)
remaining binding (Phosphatidylinositol 4,5-bisphosphate 3-kinase catalytic subunit alpha isoform (PIK3CA, Homo sapiens, UniProt P42336, E545K); cell-free assay; competition with immobilised ligand; 0.1 µM): 53%

O=C(NCC1CCOCC1)c1n[nH]cc1NC(=O)c1c(F)cccc1F
remaining binding (PIK3CA H1047L; binding; competition with immobilised ligand; 1 µM): 74%

CN(C)c1ncc(F)c(-c2cnn3ncccc23)n1
remaining binding (PIK3CA E545A; binding; 1 µM): 59%

O=C(NCCCN1CCOCC1)c1ccc(Nc2ncc(Cl)c(-c3ccc(Cl)s3)n2)cc1
remaining binding (PIK3CA H1047L; binding; competition with immobilised ligand; 1 µM): 100%

F[C@@H]1CCN(c2nccc(-c3cnn4ncccc34)n2)C1
remaining binding (PIK3CA Q546K; binding; 1 µM): 55%

O=C(Nc1c[nH]nc1C(=O)NC1CCNCC1)c1cc(F)cc(F)c1
remaining binding (PIK3CA C420R; binding; competition with immobilised ligand; 1 µM): 100%

Cc1cnn2ncc(-c3ccnc(N(C)C)n3)c2c1
remaining binding (PIK3CA C420R; binding; 1 µM): 100%

Cc1c(C(=O)O)cc(-c2ccc(C3CCNCC3)cc2)c2ccc(-c3ccc(C(F)(F)F)cc3)cc12
remaining binding (PIK3CA I800L; cell-free assay; competition with immobilised ligand; 1 µM): 100%

N[C@H]1CCN(c2nccc(-c3cnn4ncccc34)n2)C1
remaining binding (PIK3CA H1047L; binding; 1 µM): 75%

CC(=O)C1=C(C)N(c2cccc(C(F)(F)F)c2)C(=O)N[C@@H]1c1ccc(C#N)nc1
remaining binding (PIK3CA H1047L; cell-free assay; competition with immobilised ligand; 1 µM): 69%

O=C(c1ccc(Nc2ncc(Cl)c(-c3cc4ccccc4s3)n2)cc1)N1CCC(N2CCCC2)CC1
remaining binding (PIK3CA E545A; binding; competition with immobilised ligand; 1 µM): 99%

C[C@H](NC(=O)c1cnc2n1[C@](C)(Cc1ccc(C#N)cc1)C(=O)N2c1cc(Cl)c(F)c(Cl)c1)C(=O)NC1(c2ccccn2)CC1
remaining binding (PIK3CA H1047L; cell-free assay; competition with immobilised ligand; 1 µM): 81%

c1cnn2ncc(-c3ccnc(N4CCC45COC5)n3)c2c1
remaining binding (PIK3CA H1047L; binding; 1 µM): 62%

CN1CCN(c2ccc(Nc3nccc(-c4ccccc4)n3)cc2C(F)(F)F)CC1
remaining binding (PIK3CA E542K; binding; 10 µM): 70%

CC1=C(C#N)[C@@H](c2ccc3[nH]nc(C)c3c2)C(C#N)=C(c2ccc(Cl)cc2)N1
remaining binding (PIK3CA E545A; cell-free assay; competition with immobilised ligand; 1 µM): 75.4%
